Measurements reported in PubChem BioAssay AID624204 (Sanford-Burnham Center for Chemical Genomics, 2012).
Hit rate of the full screen: of about 360,000 compounds, about 770 (0.21%) were called active.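 Rule for the calls: active = inhibition at least 30% at 10 µM, raw YFP signal under a set limit, fluorescence ratio 0.5 to 1.5; inactive = the rest.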 What follows is part of a selection rich in actives, with near analogues and random picks from the rest.

biological target: Sentrin-specific protease 1 (Homo sapiens) (UniProt Q9P0U3); assay: blockers of SENP1 SUMO protease activity – biochemical, FRET, uHTS, primary screen (AID 624204); settings: recombinant SENP1 catalytic domain, CyPet-SUMO1-YPet FRET cleavage; at 10 µM; stronger effect = higher value;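 note: 0% = enzyme with DMSO and 100% = no enzyme wells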
Sequence (Q9P0U3 419-644 limits assumed): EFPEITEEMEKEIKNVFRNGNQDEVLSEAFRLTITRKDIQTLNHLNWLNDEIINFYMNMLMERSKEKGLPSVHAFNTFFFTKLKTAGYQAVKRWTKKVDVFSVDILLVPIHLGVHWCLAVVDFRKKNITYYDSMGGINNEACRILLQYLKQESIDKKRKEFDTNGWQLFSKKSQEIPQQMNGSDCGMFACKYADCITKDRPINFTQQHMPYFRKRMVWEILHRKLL
Procedure, shortened: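 material = recombinant human SENP1 catalytic domain, His6-tagged | quantity = 20 pM enzyme | reagent = 25 nM SUMO1 FRET substrate | compound dosing = 10 µM single point, 0.5% DMSO | timing = 50 min enzyme reaction, room temperature, light-protected | detection = FRET, CFP and YFP emission | control set = no-enzyme low, enzyme-DMSO high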

inhibition, inactive:
O=C(COC(=O)/C=C/c1ccc(Br)o1)Nc1cccc(S(=O)(=O)N2CCOCC2)c1 -7.92%
O=C(COC(=O)Cn1cnc2ccccc2c1=O)NCC12CC3CC(CC(C3)C1)C2 -2.59%
O=C(NC(=S)Nc1cccc2c(O)cccc12)c1cccc(Br)c1 -10.5%
O=C(N/N=C/c1ccc(Br)o1)c1cncc(Br)c1 0.704%
Cc1ccccc1CN1C(=O)CSCC1(C)C(=O)Nc1c(C)cccc1C (stereo not drawn) -2.15%
O=C(CCN1C(=O)c2ccccc2C1=O)NNC(=O)c1ccc(Cl)cc1Cl 1.7%
COc1ccc(CC(=O)N[C@@H]2c3cc(OC)c(OC)cc3C[C@H]2OCc2ccccc2)cc1 2.95%
Cc1ccc(Cn2nnc3c(=O)[nH]c(C4CCN(S(=O)(=O)/C=C/c5ccccc5)CC4)nc32)cc1 -2.14%
NS(=O)(=O)c1ccc(NC(=O)COC(=O)c2c3c(nc4ccccc24)/C(=C\c2ccc4c(c2)OCO4)CCC3)cc1 -24.4%
CCN(CC(=O)Nc1cc(Cl)ccc1C)C(=O)CSCc1ccc(C)cc1 1.09%
O=C(NCc1cccnc1)c1ccccc1NC(=O)c1c(F)cccc1F 3.29%
Cc1ccc(NC(=O)COC(=O)CCc2nc3ccccc3n2-c2ccccc2)c(C)c1 0.304%
CSc1ccc(CN2C(=O)NC3(CCCCCC3)C2=O)cc1 1.11%
COCC1CCN(C(=O)C2CCC(=O)N(Cc3cccc(C(F)(F)F)c3)C2)CC1 (stereo not drawn) 2.83%
O=C1CCC[C@@H]2CC(N3CCCCC3)C[C@@H]3CCN1[C@H]23 (stereo partly drawn) -1.06%
CC(C)(C)OC(=O)C[C@@H]1C/C=C\C[C@@H](CC(=O)N[C@@H](CO)Cc2ccccc2)C(=O)N2CCC[C@H]2COC1=O 1.24%
Cc1ccc(SC(=O)COc2ccc(C)c(C)c2)cc1 4.05%
CNS(=O)(=O)c1cccc(C(=O)OCCCC(=O)c2ccccc2)c1 0.585%
CCOC(=O)[C@H]1[C@H]2COc3ccc(Cl)cc3[C@@H]2N2C(=O)c3cc(C)ccc3NC(=O)[C@@]12C 1.07%
COC(=O)c1ccc(NC(=O)CSc2nncn2-c2cccnc2)cc1 -5.21%
COc1ccc(S(=O)(=O)N2CCC(C(=O)NCCC(=O)NCCc3cccc(F)c3)CC2)cc1 1.66%
Cc1cccc(C)c1NC(=O)C(c1cccc2ccccc12)n1c(=O)c(-c2ccco2)nc2ccccc21 (stereo not drawn) -49.2%
CC1(C)CN(c2ccc(-c3ccnc4ncnn34)cc2)C1=O -1.93%
CCc1ccc(OC(C)C(=O)Nc2ccc(S(=O)(=O)Nc3cc(C)on3)cc2)cc1 (stereo not drawn) 2.02%
Brc1cc(/C=N/n2cnnc2)oc1Br 2.85%
CCCC(=O)N1CCC(CCC(=O)NC2CC2)CC1 2.3%
COc1ccc(CCNS(=O)(=O)c2cc3c(cc2C)NC(=O)CO3)cc1OC 2.06%
Cc1ccc(S(=O)(=O)NC2CCCCCC2)cc1C(N)=O 1.4%
CCOc1ccc(N(CC(=O)Nc2cccc(OC)c2)S(C)(=O)=O)cc1 -0.216%
COC(=O)CNC(=O)C(CCSC)NC(C)=O (stereo not drawn) 2.78%
Cc1ccc(CN2CCN(Cc3cccc(C)n3)CC2CCO)cc1 (stereo not drawn) -3.82%
O=C(CCn1nnc2ccccc2c1=O)N[C@@H](Cc1c[nH]c2ccccc12)C(=O)O 0.24%
N#Cc1ccc(C(C(=O)NCc2ccccc2)n2c(=O)c(-c3ccco3)nc3ccccc32)cc1 (stereo not drawn) -62.9%
O=C(CN1CCOCC1)Nc1c(-c2ccccc2)c2cc(Br)ccc2[nH]c1=O -0.407%
O=C(Nc1cccc(OCC(=O)N2CCOCC2)c1)C1CCCCC1 -0.72%
CC(=O)NCC(=O)N1CCC(n2nccc2NC(=O)CCCc2ccccc2)CC1 0.687%
CCn1nnnc1SCC(=O)c1ccc(C)cc1C 1.48%
O=C(CC1CCCCC1)Nc1c2c(nn1-c1ccc(F)cc1)CS(=O)(=O)C2 -0.662%
O=C(CNC(=O)c1ccc(Cl)cc1Cl)NCC(=O)Nc1ccccc1N1CCOCC1 4.8%
Cc1ccc(Nc2nc(N)nc(CSc3nnc(C)s3)n2)cc1 3.47%
COc1ccc(S(=O)(=O)N(C)C[C@H]2OCc3cnnn3CCCC(=O)N([C@H](C)CO)C[C@H]2C)cc1 0.96%
CCN(CC)S(=O)(=O)c1ccc2c3c(cccc13)C(=O)S2 -5.16%
Fc1ccc(CNCc2ccc(Br)cc2)cc1 0.319%
O=C(CSc1nnc(-c2ccncc2)n1-c1ccc(Cl)cc1)Nc1ccc(C(=O)O)cc1 0.469%
N/C(=N\OC(=O)c1ccc2c(c1)OCO2)c1ccc(Br)cc1 2.72%
Nn1c(SCC(=O)Nc2nccs2)nncc1=O 2.89%
CC(C)OC(=O)CC(=O)CC(O)c1cccc([N+](=O)[O-])c1 (stereo not drawn) 1.31%
COc1ccc(-c2c(C#N)cnc(C)c2C)c(O)c1OC 0.472%
CC(=O)c1cccc(-c2cnc3c(NC=O)cc(-c4ccc(N5CCN(C)CC5)cc4)cn23)c1 28%
Cc1cc(C)cc(C(=O)OCC(=O)NCCNC(=O)COC(=O)c2cc(C)cc(C)c2)c1 0.612%
CCOc1ncccc1C(=O)OCC(=O)Nc1cccc(S(=O)(=O)N2CCCCCC2)c1 2.06%
COc1ccccc1-c1nnc(NC(=O)c2cccc(N3C(=O)CCC3=O)c2)o1 1.37%
COc1ccc(CC2c3cc(OC)c(OC)cc3CC[N+]2(C)CCC(=O)OCCCCCOC(=O)CC[N+]2(C)CCc3cc(OC)c(OC)cc3C2Cc2ccc(OC)c(OC)c2)cc1OC (stereo not drawn) -1.31%
CCN(C(=O)CSc1nnc2ccccn12)C1CCS(=O)(=O)C1 (stereo not drawn) 0.95%
Cc1ccc(N=C2NC(=O)c3cccc([N+](=O)[O-])c32)cc1 1.42%
COc1cccc(COC(=O)C2CCN(S(=O)(=O)c3cccs3)CC2)c1OC -0.283%
O=C(C[C@H]1C[C@H]2c3cc(NS(=O)(=O)c4ccc(F)cc4)ccc3O[C@H]2[C@H](CO)O1)NCc1cc(F)ccc1F -0.578%
CCC(=O)Nc1ccc(-c2ccc(N3CCCCC3)nn2)cc1 -4.2%
CC(C)(C)c1cc(NC(=O)NN2CCOCC2)nn1-c1c(Cl)cc(Cl)cc1Cl 2.79%
Cc1ccc(NC(=O)[C@H](Cc2ccccc2)NC(=O)CC[C@H]2O[C@@H](n3ccc(=O)[nH]c3=O)[C@H](O)[C@@H]2O)cc1C 1.31%
O=[N+]([O-])/C(N=Nc1ccccc1)=N\Nc1ccccc1 0.203%
CCNc1nc(N)nc(-c2cc(Cl)ccc2OC)n1 0.684%
CO[C@H]1[C@@H]2C=CO[C@@H](O[C@H]3O[C@@H](CO)[C@H](O)[C@@H](O)[C@@H]3O)[C@@H]2[C@@]2(CO)O[C@@H]12 -2%
CCC1CCCCN1CCNC(=O)c1[nH]c(C)c(C(C)=O)c1C (stereo not drawn) -5.33%
COc1cc(Br)cc(/C=N/c2ncn[nH]2)c1O 10.2%
Cc1ncc(CO)c(/C=N/NC(=O)c2cccc(S(=O)(=O)N3CCCC3)c2)c1O -24.8%
CNC(=O)C[C@H]1C(=O)N(c2ccc(OC)cc2)C[C@@H]1Cc1ccccc1 3.98%
COC(=O)c1c(NC(=O)CN2C(=O)NC(CCc3ccccc3)C2=O)sc2c1CCCCC2 (stereo not drawn) -3.88%
CCN1C(=O)/C(=C2\SC(N3CCCCC3)=NC2=O)c2ccccc21 1.36%
O=C(CN1CCN(S(=O)(=O)c2ccc(Br)cc2)CC1)Nc1ccccc1C(=O)c1ccccc1 0.864%
CCCCN(C(=O)CSCC(=O)Nc1ccc(OC)cc1)c1c(N)n(CCC)c(=O)[nH]c1=O -2.42%
O=C(NCCC1CCCCN1S(=O)(=O)c1cccs1)C(=O)Nc1ccc(F)cc1F (stereo not drawn) 0.809%

inhibition, active:
Cc1ccc(Nc2ccccc2N)cc1 54.5%
COc1ncnc2c1N=C1CC(C)(C)CC(N)=C1S2 33.8%
Cc1nn2c(c1-c1ccccc1)N=C(c1ccco1)CC2c1ccccc1 (stereo not drawn) 38.7%
Fc1cccc(Cc2c(-c3cccc(Cl)c3)nc3ccc(Br)cn23)c1 45.8%
Cc1cccc(C)c1Nc1c(-c2ccccc2O)nc2ncccn12 32.1%
CCOc1cc(/C=C2\SC(N3CCCCC3)=NC2=O)ccc1O 56.6%
CCCCCn1nnnc1-c1nc2cc3ccccc3cc2[nH]c1=O 70.6%
CCOc1cc(/C=C2\SC(N3CCCC(C)C3)=NC2=O)ccc1O (stereo not drawn) 58.5%
c1coc(-c2nc3nc4ccccc4n3nc2-c2ccco2)c1 86.8%
CN1CCN(/N=C/c2ccc(-c3ccc([N+](=O)[O-])cc3)o2)CC1 58.4%
Cn1c(-c2sc3cc(C(F)(F)F)cnc3c2-c2ccccc2)n[nH]c1=S 31.9%
